# Source: PubChem (Johns Hopkins Ion Channel Center)
# This is a sample that favours compounds with a hit; in the whole collection about 3.5% have one here.
# MrgX1 ag – human MrgX1 receptor agonism, primary screen; Q96LB2; MrgX1-HEK293 cells, Fluo-4 calcium fluorescence, agonist mode; hits give high values; B-score at 10 µM; hit rate 0.44% among 310,000;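 active = calcium response B-score plate-corrected fluorescence ratio at least 3 library SD, with starting fluorescence B-score inside 5 SD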
# Target sequence (Q96LB2 whole entry, looked up): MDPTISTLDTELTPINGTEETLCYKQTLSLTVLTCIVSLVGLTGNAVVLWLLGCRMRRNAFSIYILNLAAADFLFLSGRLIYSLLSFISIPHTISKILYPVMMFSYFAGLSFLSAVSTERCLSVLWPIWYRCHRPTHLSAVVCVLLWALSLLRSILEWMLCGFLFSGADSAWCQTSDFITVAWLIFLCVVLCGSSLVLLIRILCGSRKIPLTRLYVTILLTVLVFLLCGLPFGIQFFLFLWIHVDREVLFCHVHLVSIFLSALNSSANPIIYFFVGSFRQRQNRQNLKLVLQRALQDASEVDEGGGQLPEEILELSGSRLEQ
#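 Assay system: MrgX1-expressing HEK293 cells / Amount: fifteen thousand cells per well / Doses: test compound in the initial addition of three / Timing: cells plated overnight, dye loaded 0.5 h 37 °C, 0.5 h room temperature / Technique: kinetic calcium dye fluorescence, Fluo-4 NW / Control set: positive and negative controls per plate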
# RGS4 pot – RGS4 potentiation or activation; B-score at 10 µM; hit rate 0.92% among 310,000; HEK293 M3R/inducible RGS4, carbachol calcium flux Fluo4; hits give low values;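 active = B-score of the integrated calcium signal more than 4 SD below the library mean, with starting fluorescence not abnormally high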;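 note: negative B-score means reduced calcium response which marks RGS4 activation or potentiation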
#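 System: HEK293 FlpIn-TREx cells, stable M3R, doxycycline-inducible RGS4. Timing: overnight RGS4 induction, 30 min dye load 37 °C, 20 min compound RT. Also added: carbachol, ECmax concentration. Measured by: Fluo4 fluorescence kinetic imaging of calcium. Evaluation: integrated calcium ratio converted to B score.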
# RGS4 inh – inhibitors of human RGS4; hit rate 0.45% among 310,000; AID 463165; HEK293 M3R/RGS4 inducible, Fluo-4 calcium flux; hits give high values; triggered by carbachol at its EC20; P49798; B-score at 10 µM;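 active = B-score, a plate-corrected calcium signal, over three deviations above library mean, with baseline fluorescence within five deviations of library mean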;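 note: RGS4 expression induced by doxycycline in cells with stable M3 receptor; B-score is computed from the integrated fluorescence ratio over baseline after carbachol; higher B-score means a larger calcium signal and so more RGS4 inhibition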
# Target sequence (P49798 whole entry, looked up): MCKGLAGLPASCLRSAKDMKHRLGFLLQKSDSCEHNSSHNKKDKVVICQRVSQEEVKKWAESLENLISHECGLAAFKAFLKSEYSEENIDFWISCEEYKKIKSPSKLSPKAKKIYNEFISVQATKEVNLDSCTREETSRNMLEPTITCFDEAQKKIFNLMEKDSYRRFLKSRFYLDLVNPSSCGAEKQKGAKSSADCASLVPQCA
# MrgX1 PAM – human MrgX1 positive allosteric modulation, primary screen; B-score at 10 µM; MrgX1-HEK293, Fluo-4 calcium flux, FDSS; hits give high values; hit rate 0.63% among 310,000; Q96LB2;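 active = plate-corrected calcium response at least 3 library SD above typical, normal starting fluorescence, not activating the receptor alone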;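 note: compound read alongside a low EC10 to EC30 dose of BAM8-22 agonist; peak minus trough fluorescence over baseline measured at the second addition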
# MrgX1 antagonist – antagonists of human MrgX1 receptor | hit rate 1.3% among 310,000 | MRGX1-HEK293 calcium flux, Fluo-4, BAM8-22 antagonism; hits give low values | B-score at 10 µM | Q96LB2;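 active = calcium-response B-score plate-corrected more than 3 library SD below zero, starting fluorescence within 5 deviations, no agonist response on first addition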;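 note: peak minus trough fluorescence over baseline after final BAM8-22 challenge near maximal dose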
# * hit, by the source's call; i = inactive; x = no result given.
SMILES,MrgX1 ag,RGS4 pot,RGS4 inh,MrgX1 PAM,MrgX1 antagonist
Cc1ccc(NC(=O)/C(C#N)=C(\N)C(Cl)(Cl)Cl)nc1,28*,i,i,i,i
Cc1ccc(O)c(N=Cc2cc(Cc3ccccc3)cc([N+](=O)[O-])c2O)c1,x,-7.2*,i,x,x
COc1cc(C(=O)NCc2nnc(SCC(=O)N3CCc4ccccc43)o2)cc(OC)c1OC,i,i,i,i,i
CNC[C@@H](Cc1ccccc1)NC[C@@H](CC1CCCCC1)NCCCc1ccccc1,i,i,i,i,i
O=C(CN1C(=O)CSc2ncccc21)Nc1ccccc1F,i,i,i,i,i
O=C(COC(=O)c1cc(=O)[nH]c2ccccc12)Nc1ccc(Cl)cn1,i,i,i,i,i
COc1ccc(CNC(=O)CN(C(=O)CCC(=O)Nc2nccs2)c2ccc(C)cc2)cc1,i,i,i,i,i
O=c1c2ccccc2nnn1CSc1nnc(-c2cccc(S(=O)(=O)N3CCCCC3)c2)o1,i,-7.9*,i,i,i
Cn1c(CC(=O)Nc2ccccc2)nnc1SCC(=O)NC1CCCC1,i,i,i,i,i
CN(c1ccccc1)c1ccc(/C=C(\CCC(=O)O)c2nc3ccccc3s2)cc1[N+](=O)[O-],i,i,i,i,-7.4*
COC(=O)c1ccccc1NC(=O)C/C(C)=N/NC(=O)Cc1ccc(Cl)cc1,i,i,i,i,i
O=C(CO/N=C1\CCCc2nonc21)Nc1ccccc1Cl,i,i,i,14*,i
Cc1ccc(-c2nc(CSc3nc4ccccc4c(=O)n3C)cs2)cc1,i,-7*,i,i,i
Cc1cc([N+](=O)[O-])nn1CCCC(=O)NCc1ccc(F)cc1,i,i,i,14*,i
COP(=O)(OC)c1nc(-c2ccc([N+](=O)[O-])cc2)oc1N1CCCCC1,33*,i,i,i,i
O=C(/C=C/c1ccccc1)CC(O)(c1ccccc1)C(F)(F)C(F)F (stereo not drawn),i,-8.9*,i,i,i
Cc1ccccc1C1C(C#N)=C2N=C(N)c3ccccc3N2C2=C1C(=O)CCC2 (stereo not drawn),i,i,i,i,i
COc1ccc(C[C@H](C)NC[C@@H](O)c2ccc(O)c(NC=O)c2)cc1,i,i,i,7.7*,i
CCOC(=O)c1ccccc1NC(=O)CSC(C)C(=O)Nc1cc(C)on1 (stereo not drawn),i,i,i,i,i
O=c1c2ccccc2ncn1-c1ccccc1[N+](=O)[O-],i,i,i,13*,i
COc1nc(Nc2cccc(F)c2)nc(OC)n1,i,i,i,i,i
Cc1cccc(NC(=O)C23CCC(C)(/C(=N/O)C2)C3(C)C)c1 (stereo not drawn),i,i,i,i,-5.8*
CC1(C)CC(=O)C(C2C3=C(CC(C)(C)CC3=O)Oc3ccc4ccccc4c32)C(=O)C1 (stereo not drawn),40*,i,i,i,i
Cc1cccc(C)c1N/C=C/c1onc(C)c1[N+](=O)[O-],i,i,i,i,i
CCOC(=O)c1ccc(NNC(=O)CC)c([N+](=O)[O-])c1,i,i,i,i,i
SMILES,MrgX1 ag,RGS4 pot,RGS4 inh,MrgX1 PAM,MrgX1 antagonist
CCOC(=O)c1c(NC(=O)CSc2c[nH]c3ccccc23)sc2c1CCC2,i,-7.1*,i,i,i
CN1CCN(C(c2cccc(Cl)c2)c2ccccc2Cl)CC1 (stereo not drawn),i,-8*,i,i,i
c1coc(-c2nc(-c3ccco3)c(-c3ccco3)nc2-c2ccco2)c1,i,i,i,i,i
c1ccc(-c2cn3nc4c(nc3n2)CCCC4)cc1,i,-7*,i,i,i
CCOC(=O)c1nc2c(=O)n(C)c(=O)n(C)c2n(C)c1=O,i,i,i,i,i
CCNc1nc(CN2CCCCC2)nc2scc(-c3ccccc3)c12,i,-7.2*,i,i,i
COc1ccc(CCn2c(=N)c(S(=O)(=O)c3ccc(Cl)cc3)cc3c(=O)n4ccccc4nc32)cc1,i,i,i,i,-5.5*
COc1ccc(CNC[C@@H](CCCCN(C)Cc2ccc(OC)cc2)N2C[C@H](c3ccccc3)N(CCc3ccc(Cl)c(Cl)c3)C(=O)C2=O)cc1,i,-8.2*,i,i,i
O=C(Nc1ccc(Br)c(C(F)(F)F)c1)c1ccccc1,i,i,i,i,i
O=C(CSCc1ccco1)c1ccc(Cl)s1,i,i,i,i,i
C=CCN1C(=O)/C(=C\C=C2\N(C)c3ccccc3C2(C)C)SC1=S,31*,i,i,i,i
Cc1ccc(OCCC(=O)OCC(=O)NCCc2ccc(Cl)cc2)cc1,i,i,i,i,i
Cc1ccccc1C(=O)Nc1ccnn1C1CCN(C(=O)C2CCOC2)CC1 (stereo not drawn),i,i,i,i,i
CC(C)[N+](C)(CCOC(=O)C1c2ccccc2Oc2ccccc21)C(C)C,i,-8.5*,i,i,i
Cc1cc(C)nc(/N=C(\N)Nc2ccc(F)c([N+](=O)[O-])c2)n1,38*,i,i,i,i
Cc1cccc(C(=O)Nc2ccccc2C(=O)NCc2ccco2)c1,i,i,i,i,i
COc1cc(CNCc2cccs2)ccc1OCc1ccccc1,i,-7.1*,i,i,i
CC(c1ccccc1)n1c(N2CCNCC2)nc2c1c(=O)[nH]c(=O)n2C (stereo not drawn),i,i,i,i,i
CN1CCN(C(=O)CCCN2C(=O)/C(=C/c3cccc(Br)c3)SC2=S)CC1,x,-7.2*,i,x,x
COc1cccc(C2C3=C(N=c4s/c(=C\c5ccc(OCC(=O)O)cc5)c(=O)n42)c2ccccc2CC3)c1 (stereo not drawn),i,-8.4*,i,i,-7.5*
CC1S/C(=N/N=C/c2ccco2)N(Cc2ccccc2)C1=O (stereo not drawn),i,i,i,8*,i
CCOC(=O)Cc1csc(NS(=O)(=O)c2ccc3ccccc3c2)n1,i,i,i,i,i
CCOc1ccccc1/C=C(\C#N)C1=CCCC1,i,i,i,i,i
CS(=O)(=O)N1N=C(c2ccc3nccnc3c2)CC1c1ccccc1 (stereo not drawn),i,i,i,6.5*,i
CCOCCCNC(=O)c1cc(=O)n(Cc2cccc(C)c2)c2ccccc12,i,i,i,i,i
